This is a sample that favours compounds with a hit; in the whole collection about 5.8% have one here.
WT yeast gro inh: growth inhibition of WT strain, primary screen, mitochondrial fusion inhibitor project, WT and mutant strains, chemical genetic; mitochondrial fusion phenotypic screen; inhibition, % at 10 µM; hit rate 2.1% among 190,000; AID 1362, 2008; in the data active means inhibition above about 58%; tested in S. cerevisiae
RBBP9 inhibitor: human RBBP9 inhibitors, primary screen, biochemical, fluorescence polarization, FP-Rh probe, HTS. inhibition, % at 7.94 µM. AID 1515, 2009. recombinant RBBP9. hit rate 0.2% among 220,000;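 active means inhibition above the campaign mean of all tested compounds plus 3 SD, cut at about 14% in these data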;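 further: plate controls were DMSO wells with RBBP9 for no effect and wells lacking RBBP9 protein for full effect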
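Measured by – fluorescence polarization · Test system – RBBP9 protein · Input – 2.5 µM RBBP9 dispensing solution, before mixing · Measure – percent inhibition from mP, scaled between DMSO and no-protein wells · Benchmarks – DMSO-treated enzyme wells and wells lacking RBBP9 · Times – preincubation 30 min plus labeling 45 min at 25 °C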
ROMK primary: ROMK potassium channel modulators, primary screen, cell-based, thallium flux, MLSMR library | ATP-sensitive inward rectifier potassium channel 1 (Homo sapiens), P48048 | Tet-inducible ROMK, thallium flux fluorescence; actives lie on both sides | B-score at 10 µM | hit rate 2% among 130,000 | AID 1918, 2009;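 active means signal ratio slope over the read window, or its plate-corrected B-score, at least 3 SD from the plate mean, either direction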;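 further: B-score of the F/F0 ratio slope over 7 to 12 s after thallium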
14-3-3 Bad inh: inhibitors of 14-3-3 zeta/Bad binding, primary screen, biochemical, TR-FRET, bovine 14-3-3 zeta | 14-3-3 protein zeta/delta (Bos taurus), P63103 | TR-FRET 14-3-3zeta/Dy647-pBad peptide displacement, 1 h | inhibition, % at 21.7 µM | hit rate 0.71% among 220,000;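 active means inhibition above about 70%, limit read from the data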;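 further: 0% = full 14-3-3 plus peptide FRET controls and 100% = background without 14-3-3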
KCC2 mod: KCC2 cotransporter modulators, thallium flux, primary screen, cell-based, HEK293 KCC2, FluoZin-2 fluorescence, MLSMR. hit rate 2.2% among 190,000. KCC2 cells, thallium flux FluoZin-2 fluorescence. B-score of Tl+ flux slope (higher = more flux/activation; lower = inhibition) at 10 µM. AID 1456, 2008. Solute carrier family 12 member 5 (Homo sapiens), Q9H2X9;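 active means thallium flux slope and its plate-corrected score both differing from the plate sample mean at a set confidence after two filtering rounds, in either direction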;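 further: slope of fluorescence scaled to starting intensity during 10 to 20 s after thallium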
Target sequence (Q9H2X9 whole entry, looked up): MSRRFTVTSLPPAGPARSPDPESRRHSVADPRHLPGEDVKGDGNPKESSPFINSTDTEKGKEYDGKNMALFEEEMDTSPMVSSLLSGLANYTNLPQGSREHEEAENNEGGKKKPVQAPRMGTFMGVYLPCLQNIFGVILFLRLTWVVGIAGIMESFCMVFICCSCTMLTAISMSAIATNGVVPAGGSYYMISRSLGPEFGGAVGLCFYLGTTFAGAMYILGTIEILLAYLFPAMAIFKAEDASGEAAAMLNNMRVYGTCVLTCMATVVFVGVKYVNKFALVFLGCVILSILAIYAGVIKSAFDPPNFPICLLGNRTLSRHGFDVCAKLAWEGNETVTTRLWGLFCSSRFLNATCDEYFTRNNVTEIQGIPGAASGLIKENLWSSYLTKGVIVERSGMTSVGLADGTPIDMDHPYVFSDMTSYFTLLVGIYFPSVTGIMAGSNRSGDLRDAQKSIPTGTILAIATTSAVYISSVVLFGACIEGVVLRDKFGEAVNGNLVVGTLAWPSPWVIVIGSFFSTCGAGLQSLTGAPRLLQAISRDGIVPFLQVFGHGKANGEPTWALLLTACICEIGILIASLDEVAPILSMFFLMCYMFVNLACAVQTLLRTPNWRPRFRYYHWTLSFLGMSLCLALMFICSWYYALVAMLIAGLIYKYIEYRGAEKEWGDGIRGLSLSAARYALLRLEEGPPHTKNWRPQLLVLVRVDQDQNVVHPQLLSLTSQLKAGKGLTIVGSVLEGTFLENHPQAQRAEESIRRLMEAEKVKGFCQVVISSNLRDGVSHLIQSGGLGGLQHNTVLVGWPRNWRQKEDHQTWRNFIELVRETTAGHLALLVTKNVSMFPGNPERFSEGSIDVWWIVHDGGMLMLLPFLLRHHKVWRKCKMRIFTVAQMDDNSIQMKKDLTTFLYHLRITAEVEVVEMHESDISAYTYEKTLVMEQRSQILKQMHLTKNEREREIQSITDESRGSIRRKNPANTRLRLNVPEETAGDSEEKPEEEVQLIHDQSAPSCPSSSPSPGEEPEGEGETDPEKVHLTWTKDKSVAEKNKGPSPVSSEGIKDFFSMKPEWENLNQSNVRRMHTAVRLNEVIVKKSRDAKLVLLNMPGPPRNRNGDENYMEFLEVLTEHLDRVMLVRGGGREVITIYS
NCF1 inh: p47phox/p22phox peptide binding inhibitors, primary screen, biochemical, uHTS, NADPH oxidase regulatory subunit | Neutrophil cytosol factor 1 (Homo sapiens), P14598 | fluorescence polarization, 2 h | inhibition, % at 24.7 µM | hit rate 0.53% among 220,000;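 active means inhibition above about 30%, limit read from the data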;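 further: 0% = p47phox with labelled peptide and 100% = labelled peptide alone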
* hit, by the source's call; nt = no result shown; [ ] = dose if it differs, or a comment.

SMILES | WT yeast gro inh | RBBP9 inhibitor | ROMK primary | 14-3-3 Bad inh | KCC2 mod | NCF1 inh
CC(C)c1ccccc1NC(=S)NC(C)c1ccccc1 (centres undefined) | 60* | -5 | nt | -4 | 0.1 | -8
CN(C)c1ccc(CNCCC2CCOC(C)(C)C2)cc1 (centres undefined) | 0 | -1 | nt | 92* | -0.47 | -11
Cc1ccn2c(Nc3ccccc3)c(-c3ccccn3)nc2c1 | 73* | -1 | -0.26 | -13 | -0.68 | 0
O=C1NCCCC2c3cc(O)c4ccccc4c3OC12N1CCCCC1 (centres undefined) | 5 | -4 | -0.17 | -11 | nt | 30*
CCOC(=O)Cn1c(=NC(=O)c2sc3ccccc3c2Cl)sc2cc(S(N)(=O)=O)ccc21 | -8 | -17 | -0.026 | 79*[fluorescence artefact?] | 0.0094 | 11
CCCCn1c(SCC(=O)Nc2cc(C(F)(F)F)cc(C(F)(F)F)c2)nnc1C(CC)N(C)C (centres undefined) | 40 | -8 | -0.11 | -5 | 0.058 | 2
CC(NCC(O)COc1ccc(S(=O)(=O)N2CCOCC2)cc1)c1ccccc1 (centres undefined) | -9 | -6 | 1.1 | -4 | 0.56 | -2
CN1CCN(CCCC(=O)c2ccc(F)cc2)CC1 | -11 | 3 | nt | 86* | -0.11 | 64*
CC(C)CCC1=NN(C(=O)c2ccco2)C(O)(C(F)(F)F)C1 (centres undefined) | -2 | -5 | -0.89 | -6 | -2 | -5
CCCCNC(=O)NC12CC3CC(CC(C3)C1)C2 | -5 | 4 | -1.1 | 1 | 1 | 2
Cc1cc(C(=O)Nc2ccccc2C(F)(F)F)no1 | -2 | -5 | 0.15 | 0 | 0.83 | -7
Nc1cc(=O)nc(SCC(=O)Nc2ccccc2)n1-c1ccccc1 | -12 | -8 | -0.079 | 4 | 0.38 | -9
Cc1ccc(OCC(=O)Nc2ccc(N3CCCC3)cc2)cc1C | 3 | 0 | nt | 74*[fluorescence artefact?] | -0.34 | 10
S=C(Nc1cccc(Cl)c1)Nc1cccc2cnccc12 | 70* | -3 | nt | -9 | 1.2 | -1
Cc1ccccc1-n1nc(C)c(N=O)c1N | -11 | -12 | 0.28 | -1 | 0.65 | 2
CCc1nc2c(c(=O)c3ccccc3n2C)c(=O)n1CCc1ccc(OC)cc1 | -9 | 2 | nt | 88* | -1.6 | 5
Cc1ccc(NC(=O)Cc2ccc3c(c2)OCCO3)cc1S(=O)(=O)N1CCCCC1 | nt | -10 | nt | 6 | -0.96 | -18
Cc1c(C(=O)C(=O)NCCCn2ccnc2)c2ccccc2n1C | -9 | -7 | nt | -13 | nt | -8
CN1CCc2nc(SCc3ccc(Cl)cc3)c(C#N)c(-c3cccs3)c2C1 | nt | 4 | -3.4* | nt | nt | nt
O=C(CSc1ncn[nH]1)NCc1ccccc1 | 89* | -1 | nt | 9 | 1 | -16

From PubChem BioAssay
